Results on 13 molecules are retold here after ChEMBL document CHEMBL2086222, “Bioassay-guided isolation of prenylated xanthones and polycyclic acylphloroglucinols from the leaves of Garcinia nujiangensis” (J Nat Prod, 2012).

One data set deals with MCF7. Description: Cytotoxicity against human MCF7 cells assessed as reduction in cell viability at 5 to 40 uM after 72 hrs by MTT assay. It is filed as functional, cell-based. A digest of the protocol:
(§1)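 Cells in RPMI 1640, DMEM or DMEM/F12 with 10% FBS, 37 °C, 5% CO2. Plated at 5 × 10^3 cells/well and attached overnight. Exposed 72 h to 5, 10, 20 or 40 μM from DMSO stocks diluted in medium. MTT (5 mg/mL stock in PBS) added for 4 h at 37 °C, formazan dissolved in DMSO, A490 read. Untreated cells taken as 100%.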
(Formazan colour is commonly taken as a measure of viable cells.)

In the next data set the test system is AGS. Kind of data set: Cytotoxicity against human AGS cells assessed as reduction in cell viability at 5 to 40 uM after 72 hrs by MTT assay. It is filed as functional, cell-based. The method in brief:
as §1

The test system of another data set is NCI-H2126. Description: Cytotoxicity against human NCI-H2126 cells assessed as reduction in cell viability at 5 to 40 uM after 72 hrs by MTT assay. It is filed as functional, cell-based. The method in brief:
as §1

The next data set relates to MDA-MB-231. Description: Cytotoxicity against human MDA-MB-231 cells assessed as reduction in cell viability at 5 to 40 uM after 72 hrs by MTT assay. It is filed as functional, cell-based. A digest of the protocol: as §1
The next data set deals with A549. Kind of data set: Cytotoxicity against human A549 cells assessed as reduction in cell viability at 5 to 40 uM after 72 hrs by MTT assay. It is filed as functional, cell-based. The method in brief:
as §1

A further data set has as its system A-375. Description: Cytotoxicity against human A375 cells assessed as reduction in cell viability at 5 to 40 uM after 72 hrs by MTT assay. It is filed as functional, cell-based. A digest of the protocol: as §1
In another data set the test system is SMMC-7721. Kind of data set: Cytotoxicity against human SMMC7721 cells assessed as reduction in cell viability at 5 to 40 uM after 72 hrs by MTT assay. Format: functional, cell-based. A digest of the protocol:
as §1

In the next data set the test system is HepG2. Kind of data set: Cytotoxicity against human HepG2 cells assessed as reduction in cell viability at 5 to 40 uM after 72 hrs by MTT assay. Format: functional, cell-based. The method in brief:
as §1

In a further data set the test system is BXPC-3. Description: Cytotoxicity against human BxPC3 cells assessed as reduction in cell viability at 5 to 40 uM after 72 hrs by MTT assay. Format: functional, cell-based. A digest of the protocol:
as §1

Another data set concerns U-87MG ATCC. Kind of data set: Cytotoxicity against human U87 cells assessed as reduction in cell viability at 5 to 40 uM after 72 hrs by MTT assay. Format: functional, cell-based. A digest of the protocol: as §1
A further data set concerns PANC-1. Kind of data set: Cytotoxicity against human PANC1 cells assessed as reduction in cell viability at 5 to 40 uM after 72 hrs by MTT assay. It is filed as functional, cell-based. The method in brief: as §1
Data set [1] in a line: Cytotoxicity against human MIHA cells assessed as reduction in cell viability at 5 to 40 uM after 72 hrs by MTT assay. Format: cell-based. A digest of the protocol: as §1

Activity calls are given as the source filed them. The rule behind the calls is not given here.

With `C=C(C)CCC(C[C@]12C[C@@H]3[C@H](C=C(C)C)[C@](C(=O)c4ccc(O)c(O)c4)(C1=O)C(=O)[C@](CC=C(C)C)(C2=O)C3(C)C)C(=C)C` (stereo not given in full), the outcome in the data set with MCF7, with AGS, in the data set with NCI-H2126, in the data set with MDA-MB-231, in the data set with A549 and in the data set on A-375 was Active. Also, the result with SMMC-7721, in the data set on HepG2, in the data set on BXPC-3, with U-87MG ATCC and in the data set with PANC-1 was Active. Further, the Activity entry in [1] was “Non-toxic”.
Turning to `C=C(C)CC[C@H]1C[C@@]23C[C@@H](CC=C(C)C)C(C)(C)[C@@](CC=C(C)C)(C(=O)C(C(=O)c4ccc(O)c(O)c4)=C2OC1(C)C)C3=O`, the result in the data set with MCF7, in the data set with AGS, in the data set with NCI-H2126, in the data set on MDA-MB-231, in the data set with A549 and in the data set on A-375 was Active. In addition, the outcome in the data set with SMMC-7721, in the data set on HepG2, in the data set with BXPC-3, in the data set with U-87MG ATCC and in the data set with PANC-1 was Active. Moreover, the Activity result in data set [1] is listed as “Non-toxic”.
On to `C=C(C)[C@@H](CC=C(C)C)C[C@@]12C[C@H](CC=C(C)C)C(C)(C)[C@@](CC=C(C)C)(C(=O)C(C(=O)c3ccc(O)c(O)c3)=C1O)C2=O`, for which the outcome in the data set on MCF7, with AGS, in the data set on NCI-H2126, in the data set with MDA-MB-231, in the data set on A549 and with A-375 was Active. Also, the outcome in the data set on SMMC-7721, in the data set on HepG2, with BXPC-3, in the data set with U-87MG ATCC and in the data set with PANC-1 was Active. Besides, in [1], the Activity entry is “Non-toxic”.
Turning to `CC(C)=CC[C@H]1C[C@@]23C[C@H](CC=C(C)C)C(C)(C)[C@@](CC=C(C)C)(C(=O)C(C(=O)c4ccc(O)c(O)c4)=C2OC1(C)C)C3=O`, the result in the data set on MCF7, with AGS, in the data set on NCI-H2126, in the data set with MDA-MB-231, in the data set with A549 and with A-375 was Active. For the same molecule, the outcome in the data set with SMMC-7721, in the data set on HepG2, with BXPC-3, in the data set on U-87MG ATCC and in the data set on PANC-1 was Active. Besides, the Activity result in data set [1] is reported as “Non-toxic”.
Take `C=C(C)CCC(C[C@@]12C[C@H](CC=C(C)C)C(C)(C)[C@@](CC=C(C)C)(C1=O)c1oc3cc(O)c(O)cc3c(=O)c1C2=O)C(=C)C` (relative stereo): the outcome in the data set with MCF7, with AGS, in the data set with NCI-H2126, with MDA-MB-231, in the data set on A549 and in the data set with A-375 was Active. For the same molecule, the outcome with SMMC-7721, in the data set with HepG2, in the data set with BXPC-3, with U-87MG ATCC and with PANC-1 was Active. The Activity result in [1] is listed as “Non-toxic”.
For `C=C(C)CCC(C[C@@]12C[C@@H](CC=C(C)C)C(C)(C)[C@@](CC=C(C)C)(C(=O)c3c1oc1cc(O)c(O)cc1c3=O)C2=O)C(=C)C` (relative stereo), the outcome with MCF7, with AGS, with NCI-H2126, in the data set on MDA-MB-231, with A549 and with A-375 was Active. Further, the result in the data set on SMMC-7721, in the data set with HepG2, in the data set on BXPC-3, with U-87MG ATCC and in the data set with PANC-1 was Active. Further, the Activity entry in [1] is given as “Non-toxic”.
As to `C=C(C)CCC(C[C@]12C[C@H](CC=C(C)C)C(C)(C)[C@@]3(C[C@@H](C(C)(C)O)OC3=C(C(=O)c3ccc(O)c(O)c3)C1=O)C2=O)C(=C)C` (relative stereo), the outcome in the data set on MCF7, in the data set with AGS, in the data set with NCI-H2126, in the data set on MDA-MB-231, in the data set on A549 and with A-375 was Active. For the same molecule, the outcome in the data set on SMMC-7721, in the data set with HepG2, with BXPC-3, in the data set on U-87MG ATCC and in the data set on PANC-1 was Active. For the same molecule, the Activity result in data set [1] is given as “Non-toxic”.
For the molecule `CC(C)=CC[C@H]1C[C@@]23C[C@@H](CC=C(C)C)C(C)(C)[C@@](CC=C(C)C)(C(=O)C(C(=O)c4ccc(O)c(O)c4)=C2OC1(C)C)C3=O` [CAMBOGIN], the outcome in the data set with MCF7, in the data set on AGS, with NCI-H2126, in the data set with MDA-MB-231, in the data set with A549 and with A-375 was Active. Besides, the outcome in the data set on SMMC-7721, in the data set with HepG2, with BXPC-3, in the data set with U-87MG ATCC and in the data set on PANC-1 was Active. For the same molecule, in data set [1], the Activity entry is on record as “Non-toxic”.
`C=C(C)CC[C@@H]1C[C@]23C[C@H](CC=C(C)C)C(C)(C)[C@](CC=C(C)C)(C(=O)C(C(=O)c4ccc(O)c(O)c4)=C2OC1(C)C)C3=O` [CYCLOXANTHOCHYMOL]: the outcome in the data set on MCF7, in the data set on AGS, with NCI-H2126, with MDA-MB-231, with A549 and with A-375 was Active. Besides, the outcome in the data set with SMMC-7721, with HepG2, in the data set with BXPC-3, in the data set on U-87MG ATCC and with PANC-1 was Active. For the same molecule, the Activity result in data set [1] was “Non-toxic”.
Turning to `C=C(C)[C@@H]1C[C@]23C[C@H](CC=C(C)C)C(C)(C)[C@](CC=C(C)C)(C(=O)C(C(=O)c4ccc(O)c(O)c4)=C2O[C@H]1C=C(C)C)C3=O` [GARCINIALIPTONE B], the outcome in the data set with MCF7, in the data set on AGS, in the data set on NCI-H2126, with MDA-MB-231, in the data set with A549 and in the data set with A-375 was Active. Further, the outcome in the data set with SMMC-7721, in the data set on HepG2, with BXPC-3, with U-87MG ATCC and in the data set with PANC-1 was Active. Further, in data set [1], the Activity result was “Non-toxic”.
Turning to `CC1(C)C=Cc2c(cc(O)c3c(=O)c4ccc(O)c(O)c4oc23)O1` [ISOJACAREUBIN], the Activity entry in data set [1] was “Non-toxic”.
With `O=c1c(O)c(-c2ccc(O)cc2)oc2cc(O)cc(O)c12` [KAEMPFEROL], the result in the data set on MCF7, in the data set with AGS, with NCI-H2126, with MDA-MB-231, in the data set on A549 and with A-375 was Active. The result with SMMC-7721, in the data set with HepG2, in the data set with BXPC-3, in the data set on U-87MG ATCC and with PANC-1 was Active. The Activity entry in [1] was “Non-toxic”.
With `COc1c(O)c(O)c2c(=O)c3c(CC=C(C)C)c(CC=C(C)C)c(O)c(O)c3oc2c1CC=C(C)C` [NUJIANGEXANTHONE A], the result with MCF7, with AGS, in the data set with NCI-H2126, in the data set with MDA-MB-231, with A549 and in the data set on A-375 was Active. For the same molecule, the result with SMMC-7721, in the data set with HepG2, in the data set on BXPC-3, in the data set on U-87MG ATCC and in the data set with PANC-1 was Active. For the same molecule, the Activity entry in data set [1] is recorded as “Non-toxic”.
